Measured values published in ChEMBL document CHEMBL3259819, “Antimicrobial peptides from skin secretions of Hypsiboas pulchellus (Anura: Hylidae)” (J Nat Prod, 2014).
Values after ≈ are worked out from the molar mass of the structure shown. Where a SMILES comes first, the peptide text is derived from it.

Assays:
Escherichia coli [1] = experiment: Antimicrobial activity against Escherichia coli; type: functional
Pseudomonas aeruginosa = experiment: Antimicrobial activity against Pseudomonas aeruginosa; type: functional
Staphylococcus aureus [2] = experiment: Antimicrobial activity against Staphylococcus aureus; type: functional
Bacillus subtilis = experiment: Antimicrobial activity against Bacillus subtilis; type: functional
Enterococcus faecalis = experiment: Antimicrobial activity against Enterococcus faecalis; type: functional
[3] = Toxicity in erythrocytes (unknown origin) assessed as hemolytic activity; type: cell-based, Erythrocyte; conditions: read-out: HD50 (the source's name)
Method in brief: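 Human erythrocytes from heparinised blood, spun 3000 rpm for 10 min after three saline washes, used at 0.4% (v/v) in isotonic saline. Equal volumes incubated with increasing concentrations (0.4 to 4.4 mg/mL for extracts) for 60 min at 37 °C. Cells spun at 3000 rpm for 5 min and supernatant A405 read. Lysis by 1% Triton X-100 served as 100%.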

Escherichia coli [4] = experiment: Antimicrobial activity against Escherichia coli ATCC 25922 after 18 to 24 hrs by microtitre dilution method; type: functional
Method in brief: (§1)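 Modified microtiter broth dilution (Hancock method for AMPs). Strains were activated 24 h at 37 °C in Mueller-Hinton broth, and the inoculum was set to 5 × 10^7 cfu/mL. Tests ran in diluted MHB for 18 to 24 h at 37 °C. Peptides were solubilised in water with 10% acetic acid; the top assay concentration was 1280 μg/mL. MIC is the lowest concentration inhibiting growth.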

[5] = Hemolytic activity in human erythrocytes at 320 uM after 60 mins; type: ADME, cell-based, Erythrocyte; conditions: read-out: Activity
Method in brief: (§2)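 Human erythrocytes came from heparinized blood, were washed three times in saline and pelleted, then suspended at 0.4% (v/v) in isotonic saline. 1 mL cells was mixed with 1 mL peptide dilution and held 60 min at 37 °C. After centrifugation, supernatant absorbance was read at 405 nm, with lysis by 1% Triton X-100 set as 100%.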

[6] = Therapeutic index, ratio of hemolytic activity in human erythrocytes assessed as lowest concentration required for hemolysis to MIC for Escherichia coli; type: cell-based; conditions: read-out: TI
Method in brief: (§3)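 TI is the lowest hemolytic concentration divided by the MIC, calculated per peptide and strain. LHC is the lowest peptide concentration giving 100% hemolysis of human erythrocytes (60 min, 37 °C). Where 100% hemolysis was not reached at 320 μM, 640 μM was used. MICs came from microtiter broth dilution against E. coli ATCC 25922 or S. aureus ATCC 25929.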

Staphylococcus aureus [7] = experiment: Antimicrobial activity against Staphylococcus aureus ATCC 25929 after 18 to 24 hrs by microtitre dilution method; type: functional; method in brief: as §1
[8] = Hemolytic activity in human erythrocytes assessed as lowest concentration required to hemolysis after 60 mins; type: ADME, cell-based; conditions: erythrocyte, 1 h; method in brief: as §2
[9] = Therapeutic index, ratio of hemolytic activity in human erythrocytes assessed as lowest concentration required for hemolysis to MIC for Staphylococcus aureus; type: cell-based; conditions: read-out: TI; method in brief: as §3
[10] = Hemolytic activity in human erythrocytes at 20 uM after 60 mins; type: ADME, cell-based, Erythrocyte; conditions: read-out: Activity; method in brief: as §2

Structure (SMILES)	MIC (Escherichia coli [1]) [µM]	MIC (Pseudomonas aeruginosa) [µM]	MIC (Staphylococcus aureus [2]) [µM]	MIC (Bacillus subtilis) [µM]	MIC (Enterococcus faecalis) [µM]	HC50 [3] [µM]	MIC (Escherichia coli [4]) [µM]	hemolysis at 1 h, 320 µM [5] [%]	selectivity ratio [6]	MIC (Staphylococcus aureus [7]) [µM]	MHC [8] [µM]	selectivity ratio [9]	hemolysis at 1 h, 20 µM [10] [%]
CC(C)C[C@H](NC(=O)[C@H](C)NC(=O)[C@@H](NC(=O)[C@H](CCCCN)NC(=O)CNC(=O)[C@@H](NC(=O)[C@@H](NC(=O)[C@H](CCCCN)NC(=O)CNC(=O)[C@H](CC(C)C)NC(=O)[C@H](CO)NC(=O)[C@H](CCCCN)NC(=O)[C@H](CC(C)C)NC(=O)[C@H](CCCCN)NC(=O)[C@H](CC(=O)O)NC(=O)[C@H](CC(C)C)NC(=O)[C@H](Cc1c[nH]c2ccccc12)NC(=O)[C@H](C)N)C(C)C)C(C)C)C(C)C)C(=O)NCC(=O)N[C@H](C(=O)N[C@@H](C)C(=O)N[C@@H](CCC(N)=O)C(=O)N[C@@H](CC(N)=O)C(=O)N[C@@H](Cc1ccc(O)cc1)C(=O)N[C@@H](CC(C)C)C(=O)N[C@@H](CC(N)=O)C(=O)N1CCC[C@H]1C(=O)N[C@@H](CCC(N)=O)C(=O)N[C@@H](CCC(N)=O)C(=O)O)C(C)C (H-AWLDKLKSLGKVVGKVALGVAQNYLNPQQ-OH)	5 (≈ 15.7 µg/mL)	10 (≈ 31.4 µg/mL)	20 (≈ 62.8 µg/mL)	–	–	–	–	–	–	–	–	–	–
CC[C@H](C)[C@H](NC(=O)CN)C(=O)N[C@@H](CC(C)C)C(=O)N[C@@H](CC(=O)O)C(=O)N[C@@H](C)C(=O)N[C@H](C(=O)N[C@@H](CCCCN)C(=O)N[C@@H](C)C(=O)N[C@H](C(=O)N[C@@H](C)C(=O)N[C@@H](CCCCN)C(=O)N[C@@H](C)C(=O)N[C@@H](C)C(=O)NCC(=O)O)[C@@H](C)CC)[C@@H](C)CC (H-GILDAIKAIAKAAG-OH)	32 (≈ 42 µg/mL)	64 (≈ 83.9 µg/mL)	8 (≈ 10.5 µg/mL)	–	–	–	–	–	–	–	–	–	–
CC[C@H](C)[C@H](N)C(=O)N[C@@H](Cc1ccccc1)C(=O)NCC(=O)N[C@@H](C)C(=O)N[C@H](C(=O)N[C@@H](CC(C)C)C(=O)N1CCC[C@H]1C(=O)N[C@@H](CC(C)C)C(=O)N[C@@H](C)C(=O)N[C@@H](CC(C)C)C(=O)NCC(=O)N[C@@H](C)C(=O)N[C@@H](CC(C)C)C(=O)N[C@@H](CCCCN)C(=O)N[C@@H](CC(N)=O)C(=O)N[C@@H](CC(C)C)C(=O)N[C@H](C(=O)N[C@@H](CCCCN)C(=O)O)[C@@H](C)CC)[C@@H](C)CC (H-IFGAILPLALGALKNLIK-OH)	32 (≈ 59.7 µg/mL)	64 (≈ 119 µg/mL)	8 (≈ 14.9 µg/mL)	8 (≈ 14.9 µg/mL)	16 (≈ 29.8 µg/mL)	18	–	–	–	–	–	–	–
CC(C)C[C@H](NC(=O)[C@H](CO)NC(=O)[C@@H]1CCCN1C(=O)[C@H](CO)NC(=O)[C@H](CC(C)C)NC(=O)[C@@H](N)CCCCN)C(=O)NCC(=O)N1CCC[C@H]1C(=O)N[C@H](C(=O)N[C@@H](CO)C(=O)N[C@@H](CCCCN)C(=O)NCC(=O)N[C@@H](CCCCN)C(=O)N[C@@H](CC(C)C)C(=O)N[C@@H](CC(C)C)C(=O)N[C@@H](C)C(=O)NCC(=O)N[C@@H](CCC(N)=O)C(=O)N[C@@H](CCCNC(=N)N)C(N)=O)C(C)C (H-KLSPSLGPVSKGKLLAGQR-NH2)	–	–	–	–	–	–	33 (≈ 63.9 µg/mL)	100	9.7	66 (≈ 128 µg/mL)	320	4.9	–
CC(C)C[C@H](NC(=O)CNC(=O)[C@H](C)NC(=O)[C@H](CC(C)C)NC(=O)[C@H](CC(C)C)NC(=O)[C@@H](NC(=O)[C@H](CCCCN)NC(=O)[C@H](CC(C)C)NC(=O)[C@H](CC(C)C)NC(=O)[C@H](C)NC(=O)[C@@H]1CCCN1C(=O)[C@H](CC(C)C)NC(=O)[C@H](C)NC(=O)[C@@H](NC(=O)CNC(=O)[C@H](CC(C)C)NC(=O)[C@@H](N)CCCNC(=N)N)[C@@H](C)O)[C@@H](C)O)C(=O)N[C@@H](CC(N)=O)C(=O)NCC(N)=O (H-RLGTALPALLKTLLAGLNG-NH2)	–	–	–	–	–	–	17 (≈ 32.2 µg/mL)	–	1.5	17 (≈ 32.2 µg/mL)	25	1.5	> 90
CC(C)C[C@H](NC(=O)[C@H](CC(C)C)NC(=O)[C@@H](NC(=O)[C@@H]1CCCN1C(=O)[C@H](CCCCN)NC(=O)[C@@H](N)[C@@H](C)O)[C@@H](C)O)C(=O)NCC(=O)N[C@@H](CC(C)C)C(=O)N1CCC[C@H]1C(=O)N[C@@H](CC(C)C)C(=O)NCC(=O)N[C@@H](C)C(=O)NCC(=O)N1CCC[C@H]1C(=O)N[C@@H](C)C(=O)N[C@@H](C)C(=O)NCC(=O)N1CCC[C@H]1C(=O)NCC(=O)N[C@@H](CCCCN)C(=O)N[C@@H](CCCNC(=N)N)C(N)=O (H-TKPTLLGLPLGAGPAAGPGKR-NH2)	–	–	–	–	–	–	16 (≈ 31.5 µg/mL)	≤ 12	40	8 (≈ 15.8 µg/mL)	640	80	–
